LMPTP block: LMPTP (human) inhibition | inhibition, % at 20 µM | recombinant LMPTP-A, OMFP fluorogenic substrate, fluorescence intensity | AID 651560 | P24666 | 360,000 compounds, 0.22% hits;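 active = compounds that cut the enzyme signal by at least half of the control window in the single-dose screen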
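Material: LMPTP-A; amount: 0.625 nM enzyme; doses: single 20 µM dose; times: reaction 50 min, room temperature, dark; technique: fluorescence intensity of OMFP turnover product; benchmarks: no-enzyme and uninhibited controls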
STEP inh: inhibitors of human striatal-enriched phosphatase STEP; 360,000 compounds, 0.25% hits; P54829; recombinant STEP, OMFP fluorogenic substrate, fluorescence; inhibition, % at 20 µM;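 active = inhibition at 20 µM, scaled per plate between control wells, above about 37%, limit read from the data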
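Assay system: isolated STEP enzyme / Timing: 20 min at room temperature, dark / Doses: 20 µM, 1% DMSO / Technique: fluorescence intensity, excitation 480 nm, emission 540 nm / Reagent: fluorogenic phosphatase substrate OMFP at 25 µM final / Measure: percent inhibition scaled to no-enzyme and uninhibited-enzyme controls, plate-pattern corrected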
SUMO1-SIM PPI: SUMO1-SIM interaction modulation; SUMO1 binding to a labelled peptide, TR-FRET, 1 h; inhibition, % at 20 µM; 360,000 compounds, 0.33% hits; in the data active = inhibition above about 37%
Scp-1 inhibitor: inhibitors of human Scp-1 phosphatase | inhibition, % at 20 µM | 340,000 compounds, 0.88% hits | Recombinant Scp1, phosphopeptide, malachite green phosphate absorbance | Q9GZU7;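 active = inhibition above about 50% at 20 µM, limit read from the data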
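Material – SCP-1 phosphatase catalytic domain, residues 76-261 · Buffer or medium – Acidic Tris acetate buffer with magnesium and detergent · Also added – Phospho 17-mer peptide substrate · Compound – single 20 µM dose, 1% DMSO · Times – 45 min room-temperature reaction, 5 min colour, 30 min stabiliser · Technique – Phosphate-binding colour reagent, absorbance read at 630 nm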
DNMT1 inh: DNMT1 (human) enzyme inhibition; DNMT1 molecular beacon, Hinp1I cleavage, fluorescence; P26358; 360,000 compounds, 0.83% hits; inhibition (reported as % activation of signal), % at 10 µM; in the data active = inhibition above about 50%
NadD block: inhibitors of Staphylococcus aureus NadD | purified NadD enzyme, colorimetric absorbance read-out | inhibition, % at 20 µM | 360,000 compounds, 0.78% hits | AID 602399; in the data active = inhibition above about 26%
Scp1 confirm: confirmation of human Scp-1 phosphatase inhibitors. shares compounds with Scp-1 inhibitor. 2,500 compounds, 61% hits. recombinant SCP-1 catalytic domain, phosphate release, malachite green absorbance. inhibition, % at 20 µM
Scp-1 MG ctr: colorimetric interference in Scp-1 counter-screen. shares compounds with Scp-1 inhibitor. Colorimetric interference counterscreen, malachite green absorbance 630 nm. apparent inhibition (interference), % at 20 µM. 2,500 tested, under 10 active;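 note: compounds added after enzyme reaction finished so only phosphate colour detection is probed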
Scp-1 Tm shift: validation of human Scp-1 inhibitors by thermal shift binding | shares compounds with Scp-1 inhibitor | Recombinant SCP1, Sypro Orange thermal shift Tm | thermal shift relative to vanadate control, % at 40 µM | 1,500 compounds, 25% hits | AID 540329;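 active = substances whose mean melting-temperature shift, as a percentage of the reference inhibitor's shift, reaches about 5.3%, limit read from the data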
Of the large screens only hits and unclear results are named; the others gave an inactive call (follow-up assays come after a bar, where shown). This is a sample that favours compounds with a hit; in the whole collection about 2.3% have one here.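 Rule for the calls, unless noted: active = inhibition of at least 30% at 20 µM; inactive = the rest.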

O=C(O)CC(NCc1ccco1)C(=O)OCCc1ccccc1 (centres undefined)	none
CCCOC(=O)c1ccc(OCC(O)CN2C(=O)NC(C)(C)C2=O)cc1 (centres undefined)	Scp-1 inhibitor 65 | Scp1 confirm inactive | Scp-1 MG ctr inactive
Cc1cc(C)c(NC(=O)COc2nc3ccccc3nc2C)c(C)c1	Scp-1 inhibitor 58 | Scp1 confirm inactive | Scp-1 MG ctr inactive
Cc1cc(N2CCN(C(C(=O)NC3CCCC3)C(C)C)CC2)c2ccccc2n1 (centres undefined)	none (no result: STEP inh, Scp-1 inhibitor, DNMT1 inh, NadD block)
O=C(N/N=C/C=C/c1ccco1)c1ccncc1	none
COc1ccc(/C=C(/NC(=O)c2ccc(C)cc2)C(=O)NCc2ccncc2)cc1	none
O=C(NCCCO)/C(=C/c1ccc(-c2cccc([N+](=O)[O-])c2)o1)NC(=O)c1ccccc1	none
O=C(CSc1nc2ccccc2c(=O)n1-c1ccccc1)NC(=O)CN1CCCC1=O	Scp-1 inhibitor 58 | Scp1 confirm 39 | Scp-1 MG ctr inactive | Scp-1 Tm shift inactive
CCc1nnc(NC(=O)CSC(=S)N2CCOCC2)s1	Scp-1 inhibitor 67 | Scp1 confirm inactive | Scp-1 MG ctr inactive
Cc1cc(-c2n[nH]c(=S)n2/N=C/c2ccc(Cl)c([N+](=O)[O-])c2)n[nH]1	none
CC(=O)c1ccc(NC(=O)c2ccc(CNc3c(N4CCCC4)c(=O)c3=O)cc2)cc1	none
O=C(/C=C/c1ccc(Cl)cc1)NC(=S)Nc1ccccc1C(=O)O	Scp-1 inhibitor 58 | Scp1 confirm 67 | Scp-1 MG ctr inactive | Scp-1 Tm shift 7.8
Cc1ccc(S(=O)(=O)c2c(C)cc(C)nc2Cl)c(C)c1	none
COc1cc2c(cc1NC(=O)c1ccc(C)c([N+](=O)[O-])c1)oc1ccccc12	none
COc1ccc(Cl)cc1C(=O)NCCN(C)C	none
COc1ccc(C(=S)N2CCOCC2)cc1OC(=O)c1cc(OC)c(OC)c(OC)c1	none
COc1ccc(/C=N/NC(=O)C(Cc2c[nH]c3ccccc23)NC(=O)OCC(C)C)cc1[N+](=O)[O-] (centres undefined)	Scp-1 inhibitor 65 | Scp1 confirm inactive | Scp-1 MG ctr inactive
CO/N=C(\C(=O)N[C@@H]1C(=O)N2C(C(=O)O)=C(COC(N)=O)CS[C@H]12)c1ccco1	Scp-1 inhibitor 70 | Scp1 confirm 67 | Scp-1 MG ctr inactive | Scp-1 Tm shift 8.0
C=CCNc1nc(C(=O)OCC(=O)Nc2ccc(S(N)(=O)=O)cc2)cs1	Scp-1 inhibitor 58 | Scp1 confirm 65 | Scp-1 MG ctr inactive | Scp-1 Tm shift inactive
CCOC(=O)C1(C)CCCN(C(=O)c2ccc(OC)cc2)C1 (centres undefined)	none (no result: Scp-1 inhibitor)
CNc1ccccc1C(=O)OCC(=O)N1CCN(c2ccc(OC)cc2)CC1	Scp-1 inhibitor 66 | Scp1 confirm inactive | Scp-1 MG ctr inactive
COc1ccc(S(=O)(=O)N2CCC(C(=O)N(C)Cc3ccc(C)o3)CC2)cc1OC	none
O=C(CCN1C(=O)C2C3C=CC(C3)C2C1=O)NCc1cccnc1 (centres undefined)	Scp-1 inhibitor 60 | Scp1 confirm inactive | Scp-1 MG ctr inactive
CC(=O)c1cccc(NC(=O)C(C)OC(=O)CN2C(=O)NC(C)(C)C2=O)c1 (centres undefined)	none
CON=C(C(=O)NC1C(=O)N2C(C(=O)O)=C(CSc3nc(=O)c(=O)[nH]n3C)CSC12)c1csc(N)n1 (centres undefined)	Scp-1 inhibitor 65 | Scp1 confirm 52 | Scp-1 MG ctr inactive | Scp-1 Tm shift inactive

Bioassay records deposited in PubChem by Sanford-Burnham Center for Chemical Genomics.
